In ChEMBL document CHEMBL1671867, “Novel polymyxin derivatives carrying only three positive charges are effective antibacterial agents” (Antimicrob Agents Chemother, 2008):
Values after ≈ are worked out from the molar mass of the structure shown.

Experiments:
Proteus vulgaris = test: Antibacterial activity against Proteus vulgaris ATCC 13315 by Etest method in presence of 4 ug/ml NAB7074; type: functional
Escherichia coli [1] = test: Antibacterial activity against Escherichia coli ATCC […] by Etest method in presence of NAB7061; type: functional
Escherichia coli [2] = test: Antibacterial activity against 5 x 10^5 CFU/ml Escherichia coli ATCC […] by Etest method by Etest in presence of 8 ug/ml NAB7061; type: functional
Escherichia coli [3] = test: Antibacterial activity against Escherichia coli IH3080 by Etest method in presence of NAB7061; type: functional
Pseudomonas aeruginosa = test: Antibacterial activity against Pseudomonas aeruginosa ATCC 27853by Etest method in presence of […] NAB739; type: functional
Escherichia coli [4] = test: microbe, parasite or virus in culture; settings: ATCC 25992
Escherichia coli [5] = test: Antibacterial activity against 5 x 10^5 CFU/ml Escherichia coli ATCC […] by Etest method by Etest in presence of 2 ug/ml NAB7061; type: functional
Acinetobacter baumannii [6] = test: Antibacterial activity against Acinetobacter baumannii ATCC 19606 by Etest method in presence of 0.5 ug/ml NAB739; type: functional
Citrobacter freundii = test: Antibacterial activity against Citrobacter freundii ATCC 8090 by Etest method in presence of 4 ug/ml NAB7069; type: functional
Klebsiella oxytoca = test: Antibacterial activity against Klebsiella oxytoca CCUG51683 by Etest method in presence of 4 ug/ml NAB7066; type: functional
Escherichia coli [7] = test: Antibacterial activity against Escherichia coli IH3080 by Etest method in presence of 2 ug/ml NAB7062; type: functional
Klebsiella pneumoniae = test: Antibacterial activity against Klebsiella pneumoniae ATCC 13883 by Etest method; type: functional
Procedure, shortened: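 MICs of the antibiotic taken from E-strips on Mueller-Hinton agar, run both with and without peptide. […] Inoculum was prepared per the strip manufacturer, matching CLSI M2-A9.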

Escherichia coli [8] = test: Antibacterial activity against 5 x 10^5 CFU/ml Escherichia coli ATCC […] by Etest method by Etest in presence of 1 ug/ml NAB7061; type: functional
Escherichia coli [9] = test: Antibacterial activity against Escherichia coli ATCC 25992 in presence of NAB7061; type: functional
Proteus mirabilis = test: Antibacterial activity against Proteus mirabilis ATCC 29906 by Etest method in presence of 4 ug/ml NAB7073; type: functional
Acinetobacter baumannii [10] = test: Antibacterial activity against Acinetobacter baumannii by Etest method in presence of 4 ug/ml NAB7071; type: functional
Escherichia coli [11] = test: Antibacterial activity against Escherichia coli ATCC 25992 by Etest method; type: functional
Procedure, shortened: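 E-strip MIC on Mueller-Hinton agar without added peptide; inoculum per manufacturer, matching CLSI M2-A9.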

For `CO[C@H]1/C=C/O[C@@]2(C)Oc3c(C)c(O)c4c(O)c(c(/C=N/N5CCN(C)CC5)c(O)c4c3C2=O)NC(=O)/C(C)=C\C=C\[C@H](C)[C@H](O)[C@@H](C)[C@@H](O)[C@@H](C)[C@H](OC(C)=O)[C@@H]1C` [RIFAMPIN], the MIC (Proteus vulgaris) was 1 µg/mL, the “fractional inhibitory concentration index (FICI)” value (Escherichia coli [1]) was 0.071 and the MIC (Escherichia coli [2]) was 0.006 µg/mL. It also gave an MIC (Escherichia coli [3]) of at most 0.055 µg/mL, an MIC (Pseudomonas aeruginosa) of 32 µg/mL and an MIC (Escherichia coli [4]) of 8 µg/mL (≈ 9.72 µM). For the same molecule, the MIC (Escherichia coli [5]) was 0.064 µg/mL, the MIC (Acinetobacter baumannii [6]) was 0.047 µg/mL and the MIC (Citrobacter freundii) was 0.023 µg/mL. For the same molecule, the MIC (Klebsiella oxytoca) was 0.012 µg/mL, the MIC (Escherichia coli [7]) was 0.19 µg/mL and the MIC (Klebsiella pneumoniae) was over 16 µg/mL. For the same molecule, the MIC (Escherichia coli [8]) was 0.19 µg/mL, the “fractional inhibitory concentration index (FICI)” value (Escherichia coli [9]) was “<=0.128” and the MIC (Proteus mirabilis) was 1 µg/mL. For the same molecule, the MIC (Acinetobacter baumannii [10]) was 0.032 µg/mL and the MIC (Escherichia coli [11]) was 8 µg/mL (≈ 9.72 µM).
